Compound activity deposited in PubChem by The Scripps Research Institute Molecular Screening Center.
pPAFAH FP inh: inhibitors of human plasma PAF acetylhydrolase (pPAFAH); Q13093; recombinant pPAFAH, FP-rhodamine probe fluorescence polarization; inhibition, % at 3.39 µM; 330,000 tested, 1.5% active;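 active means inhibition above the mean inhibition across the screen plus 3 SD, cut at about 25% in these data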;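 further: inhibitors block binding of the rhodamine activity-based probe so polarization drops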
SIAE inh: blocks human sialic acid acetylesterase | Q9HAT2 | SIAE FP-Rh probe binding, fluorescence polarization | inhibition, % at 9.66 µM | 370,000 tested, 0.69% active;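 active means inhibition above a cutoff: mean of compounds within the control limits plus 3 SD of those, cut at about 17% in these data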
TCR-CD3 inh: blocks the human TCR-CD3 interaction | TAMRA-labeled TCR probe fluorescence, biochemical | inhibition, % at 9.4 µM | 360,000 tested, 0.37% active | AID 651800; in the data active means inhibition above about 19%;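 further: recombinant mutant TCR 2C K166C tagged with TAMRA read by polarization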
mABHD4 FP: inhibits mouse alpha/beta hydrolase domain 4. purified mABHD4, FP-Rh probe fluorescence polarization. inhibition, % at 8.92 µM. Q8VD66. AID 720543. 370,000 tested, 0.54% active;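 active means inhibition exceeding the mean over every tested compound plus 3 SD, cut at about 30% in these data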
Target sequence (Q8VD66 whole entry, looked up, the tested form may be a part): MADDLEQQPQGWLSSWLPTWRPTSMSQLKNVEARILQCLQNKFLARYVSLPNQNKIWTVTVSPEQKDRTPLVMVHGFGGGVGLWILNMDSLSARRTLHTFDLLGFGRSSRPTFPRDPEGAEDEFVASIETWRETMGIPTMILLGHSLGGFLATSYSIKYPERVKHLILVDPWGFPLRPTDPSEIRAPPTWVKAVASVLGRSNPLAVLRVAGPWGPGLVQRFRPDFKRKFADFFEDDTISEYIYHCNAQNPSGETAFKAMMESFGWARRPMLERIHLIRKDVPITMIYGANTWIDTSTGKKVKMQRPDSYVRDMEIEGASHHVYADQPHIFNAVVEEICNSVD
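Doses – 8.92 µM, single dose · Material – wild-type mouse ABHD4 protein · Replication – single well per compound (singlicate) · Measure – percent inhibition of probe binding, normalized to plate controls · Schedule – 45 min compound pre-incubation plus 60 min probe step, 25 °C · Detection – fluorescence polarization with parallel and perpendicular emission, 525/598 nm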
HTRA1 inhibitor: inhibitors of human serine peptidase HTRA1; inhibition, % at 5.96 µM; recombinant HTRA1, FP-rhodamine activity-based probe, fluorescence polarization; Q92743; AID 504803; 340,000 tested, 0.5% active; in the data active means inhibition above about 36%
ABHD4 confirm: confirmation of mouse ABHD4 inhibitors; shares compounds with mABHD4 FP; purified mABHD4, FP-Rh probe fluorescence polarization; inhibition, % at 8.92 µM; 1,800 tested, 55% active;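 active means mean inhibition across replicates above the hit cutoff set in the primary screen, cut at about 30% in these data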
SIAE confirm: human SIAE inhibition, confirmation; shares compounds with SIAE inh; SIAE FP-Rh activity-based probe, fluorescence polarization; inhibition, % at 9.66 µM; 2,300 tested, 13% active;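 active means mean inhibition of the replicates above the hit cutoff set in the primary screen, cut at about 17% in these data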;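 further: inhibitors lower polarization as more probe stays unbound to SIAE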
Numbers stand for hits; i = inactive; nt = not tested or not shown. Sampled rows, rich in hits. Any-hit rate of the full collection: about 2.3%.

SMILES | pPAFAH FP inh | SIAE inh | TCR-CD3 inh | mABHD4 FP | HTRA1 inhibitor | ABHD4 confirm | SIAE confirm
CCOC(=O)Cc1ccc(Nc2nc3cc(-c4sccc4C)sc3c(=O)n2C)cc1 | nt | i | i | i | nt | nt | nt
COc1cc(CNC(=O)c2cnccn2)cc(OC)c1 | nt | i | i | i | i | nt | nt
CC/C(=C\C(=O)c1ccncc1)Nc1ccc(O)cc1 | i | 21.7 | 51.3 | 75.4 | i | 38.4 | i
COc1ccccc1N(O)C1CC(=O)N(c2ccc(Br)cc2)C1=O (stereo not drawn) | i | 20.1 | i | 34.4 | i | i | i
COc1ccc(S[C@]2(C(=O)N3CCCC3)CC(=O)N(C(=O)C3CC3)[C@@H]2c2ccc(OC)cc2)cc1 | nt | i | nt | i | nt | nt | nt
O=C(NNC(=O)c1cccc2ccccc12)c1ccc(Cl)cc1Cl | nt | i | i | i | i | nt | nt
CC1=NN(C(N)=S)C(=O)C1N=Nc1c(C)cc(C)cc1C (stereo not drawn) | i | i | i | i | i | nt | nt
CCOC(=O)NC(=O)/C(C#N)=N\Nc1cccc(Cl)c1 | i | i | i | i | i | nt | nt
COc1ccc2c(c1)c(/C=N/Nc1nc3ccccc3[nH]1)c(C)n2C | i | 31.5 | i | 33.0 | i | 59.4 | 29.8
Nc1cc(Cl)nc(N/N=C/c2c(O)ccc3ccccc23)n1 | i | 18.9 | i | 32.0 | i | i | i
C=CCn1c(SCC(=O)c2ccc(-c3ccccc3)cc2)nnc1-c1ccc(OC)cc1 | nt | i | nt | i | nt | nt | nt
Nc1nc(N)c2cc(CNc3ccc(Cl)c(Cl)c3)ccc2n1 | nt | 39.4 | i | 37.5 | i | 35.7 | 46.1
COc1ccc(N2CCN(c3ccc(NC(=O)/C=C\C(=O)O)cc3)CC2)cc1 | i | 17.8 | i | 35.6 | i | i | i
O=C(NNc1nc2c(F)cccc2s1)c1cc(=O)c2ccccc2o1 | i | 18.0 | i | 38.5 | i | 29.6 | i
Cc1cc2ccccc2n1CCNC(=O)Cc1cccc2ccccc12 | i | 21.8 | 67.9 | 45.8 | i | i | i
COP(=O)(CC(=O)C(Cc1ccccc1)NC(=O)OC(C)(C)C)OC (stereo not drawn) | nt | i | nt | i | nt | nt | nt
O=C(COC(=O)CC1CCCC1)Nc1cc2c(cc1Cl)C(=O)c1ccccc1C2=O | i | i | i | i | i | nt | nt
Cc1ccccc1NC(=O)Cc1nc(COC(=O)C(NC(=O)c2ccccc2C)C(C)C)cs1 (stereo not drawn) | i | i | i | i | i | nt | nt
COCCCNC(=O)C[C@H]1C[C@@]2(C(=O)OC)C(=C[C@H](COCc3ccccc3)O[C@@H]2C)N(CCc2ccc(OC)c(OC)c2)C1=O | nt | i | nt | i | nt | nt | nt
O=C1N=c2ccccc2=C1c1sc(=S)n(-c2ccc(O)cc2)c1O | i | 21.9 | i | 38.1 | i | i | i
COc1ccc(/C=N/c2c(-c3ccco3)nc3ccccn23)cc1OC | i | 24.9 | i | 44.2 | i | i | i
CCc1nc2c(OCc3cccc(OC)c3)cccn2c1N(C)C(=O)c1ccc(OC)cc1 | nt | i | i | i | nt | nt | nt
O=C(NCCc1c[nH]c2ccccc12)c1ccc(Sc2ccccc2Cl)c([N+](=O)[O-])c1 | nt | i | nt | i | nt | nt | nt
CNC(=O)c1ccc(-c2sc3nc(N4CCOCC4)c4c(c3c2N)CCCC4)o1 | 27.0 | 21.9 | i | 31.9 | i | i | i
O=C(NNC(=O)c1cc2ccccc2cc1O)c1cccs1 | i | i | i | i | i | nt | nt
SMILES | pPAFAH FP inh | SIAE inh | TCR-CD3 inh | mABHD4 FP | HTRA1 inhibitor | ABHD4 confirm | SIAE confirm
CC(C)(C)NC(=O)C1C(c2ccc(C(F)(F)F)cc2)=Nc2ccccc2N1C(=O)c1cccc(C(F)(F)F)c1 (stereo not drawn) | nt | i | i | i | nt | nt | nt
COc1cc(OC)c(C2CC(=O)N3CN(c4ccccc4)CSC3=C2C#N)cc1OC (stereo not drawn) | i | i | i | i | i | nt | nt
O=C(NN=Cc1cc(Br)c(O)c(Br)c1)c1ccccc1NS(=O)(=O)c1cccs1 | 30.7 | 19.4 | i | 33.6 | i | 32.9 | i
C[C@@H](c1ccccc1)N1C[C@@H](COCc2ccccc2)Oc2cc(N3CC[C@H](O)C3)ccc2S1(=O)=O | nt | i | i | i | nt | nt | nt
O=C(c1ccc2nc(-c3ccco3)c(-c3ccco3)nc2c1)N1CCN(c2ccccc2)CC1 | i | 32.3 | i | 31.7 | i | i | i
CC(=O)Oc1cc(C)c(Cl)c2c(OC(C)=O)cc(C(C)=O)c(O)c12 | nt | 36.4 | i | 68.2 | nt | 39.4 | 18.3
Fc1ccccc1-c1ccc(/C=N/Nc2nc3ccccc3[nH]2)o1 | i | 34.5 | i | 40.1 | i | 46.1 | 34.5
O=C(O)[C@H]1CC=C[C@H]2CCN(Cc3ccc(Cl)c(Cl)c3)C(=O)[C@@H]12 | i | i | i | 30 | i | i | nt
CCN(CC)c1ccc(C(=C2C=CC(=[N+](CC)CC)C=C2)c2ccccc2)cc1 | nt | i | i | 71 | i | 103 | nt
Cc1cc2cc(CNC(=O)c3ccc(S(=O)(=O)N4CCCCC4)cc3)ccc2n1C | 31.2 | 34.8 | 85.3 | 86.9 | i | i | i
CN(C)c1ccc(NC(=O)Nc2ccc3c(c2)c(=O)n(C)n3Cc2ccc(Cl)cc2)cc1 | nt | 27.0 | i | 42.8 | nt | i | i
CCOC(=O)C(=C1Nc2ccccc2N1)n1c(-c2ccco2)nc2ccccc21 | nt | 17.8 | 21.6 | 32.0 | nt | i | i
O=C(N/N=C/c1c(O)ccc2ccccc12)c1cccnc1 | 25.1 | 26.9 | i | 30.4 | i | 32.3 | i
Oc1ccccc1Nc1nc(NCc2ccccc2)c2ccccc2n1 | i | 20.7 | i | 42.9 | i | 54.8 | i
CCOc1ccc(NC(=O)COC(=O)c2ccc3c(c2)C(=O)N(CCc2ccccc2)C3=O)cc1 | i | i | i | i | i | nt | nt
O=C(NNS(=O)(=O)c1ccc([N+](=O)[O-])cc1)c1ccc2ccccc2c1O | nt | 19.5 | i | 30.9 | i | i | i
O=C(CN1C(=O)/C(=C2/SC(=S)N(CCS(=O)(=O)O)C2=O)c2ccccc21)Nc1cccc(C(F)(F)F)c1 | i | 21.7 | i | 84.7 | i | 92.5 | 22.1
COCCNC(=S)N(C)[C@H]1C[C@H]2c3[nH]c4c(-c5ccccc5)cccc4c3CCN2C(=O)[C@H]1[C@H](C)O | nt | i | i | i | nt | nt | nt
NC(=O)c1ccc(NC(=O)COC(=O)CCC2CCCCC2)cc1 | i | i | i | i | i | nt | nt
Cc1cc(OC(=O)c2ccc(C)c(C)c2)c([N+](=O)[O-])c(=O)[nH]1 | i | i | i | i | i | nt | nt
C/C=C/C(=O)N1CCC(C(=O)NC2CCCc3ccccc32)CC1 (stereo not drawn) | nt | i | nt | i | nt | nt | nt
O=C(N[C@H](CO)c1ccccc1)[C@H]1O[C@@H](n2ccc(=O)[nH]c2=O)[C@H](O)[C@@H]1O | nt | i | i | i | nt | nt | nt
Cc1ccc(C(=O)NCc2cccnc2)cc1S(=O)(=O)N1CCCCCC1 | i | i | i | i | i | nt | nt
COC(=O)[C@]12C[C@H](CC(=O)NCc3cccc(C(F)(F)F)c3)C(=O)N(Cc3ccco3)C1=C[C@H](C(C)(C)C)O[C@@H]2C | nt | i | nt | i | nt | nt | nt
N/C(Cc1cccc2ccccc12)=N\OC(=O)c1ccccc1F | nt | 41.3 | i | 47.7 | i | i | i
CCc1c2c3n4c1CCC[C@@H]4C[C@@H]3O[Si](C(C)C)(C(C)C)OC(C)C2=O (stereo partly drawn) | nt | i | nt | i | nt | nt | nt
CN(Cc1ccco1)S(=O)(=O)c1ccc2c(c1)CCN2C(=O)CC(C)(C)C | nt | i | nt | i | nt | nt | nt
